Only some compounds are listed: those with a hit (about 6.1% of all), similar ones and a draw of the others.
Measles CPE: protection of cells from measles virus | Measles virus-infected cells, CPE protection, absorbance | protection (pct of control), % at 4 µM | 140,000 tested, 1.5% active; in the data active = protection mostly above about 24%, no sharp cut-off; inactive = mostly below about 26%
Yeast life ext: yeast lifespan extension. S. cerevisiae growth with nicotinamide, OD615; deaD strain in restrictive glucose medium. inhibition of the nicotinamide effect, % at 10 µM. 130,000 tested, 0.68% active;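 active = inhibition above a set limit, placed 3 SD over the median of all compounds, cut at about 26% in these data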;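 also: 0% = nicotinamide-treated wells and 100% = cells grown without nicotinamide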
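Buffer or medium: CSMM-D glucose medium, restrictive; test system: modified budding yeast, DeaD strain; compound: single dose 10 µM compound, 0.25% DMSO; schedule: culture preincubation 4 h, compound exposure 48 h, both 30 °C; detection: optical density (absorbance) at 615 nm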
Yeast growth inh: reduces growth of yeast BB579 in restrictive medium; inhibition, % at 10 µM; AID 804; S. cerevisiae BB579 growth, OD615, 48 h; 140,000 tested, 0.51% active;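 active = inhibition above a set limit, 3 SD over the mean compound inhibition, cut at about 44% in these data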
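controls = amphotericin B 10 µg/mL, positive | assay system = DeaD yeast strain BB579 | schedule = 48 h compound exposure at 30 °C after 4 h preincubation | detection = OD615 turbidity measurement | medium = restrictive CSMM-D medium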
WT yeast gro inh: growth inhibition of WT yeast, mitochondrial fusion screen | mitochondrial fusion phenotypic screen, WT strain | inhibition, % at 10 µM | 190,000 tested, 2.1% active; in the data active = inhibition above about 58%; tested in S. cerevisiae
hDAT+cocaine: modulates human dopamine transporter uptake under cocaine; B-score at 10 µM; Q01959; AID 449768; 110,000 tested, 1.3% active; LLC-PK1 hDAT cells, [14C]-dopamine uptake with cocaine IC80; actives deviate in either direction;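 active = Z score or B-score, a plate-position-corrected score, falls beyond the plate's 99.7% confidence bounds, in either direction; inactive = both scores lie inside the 99.7% bounds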;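 also: scored against the spread of the other compound wells on the same plate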
Target sequence (Q01959 whole entry, looked up): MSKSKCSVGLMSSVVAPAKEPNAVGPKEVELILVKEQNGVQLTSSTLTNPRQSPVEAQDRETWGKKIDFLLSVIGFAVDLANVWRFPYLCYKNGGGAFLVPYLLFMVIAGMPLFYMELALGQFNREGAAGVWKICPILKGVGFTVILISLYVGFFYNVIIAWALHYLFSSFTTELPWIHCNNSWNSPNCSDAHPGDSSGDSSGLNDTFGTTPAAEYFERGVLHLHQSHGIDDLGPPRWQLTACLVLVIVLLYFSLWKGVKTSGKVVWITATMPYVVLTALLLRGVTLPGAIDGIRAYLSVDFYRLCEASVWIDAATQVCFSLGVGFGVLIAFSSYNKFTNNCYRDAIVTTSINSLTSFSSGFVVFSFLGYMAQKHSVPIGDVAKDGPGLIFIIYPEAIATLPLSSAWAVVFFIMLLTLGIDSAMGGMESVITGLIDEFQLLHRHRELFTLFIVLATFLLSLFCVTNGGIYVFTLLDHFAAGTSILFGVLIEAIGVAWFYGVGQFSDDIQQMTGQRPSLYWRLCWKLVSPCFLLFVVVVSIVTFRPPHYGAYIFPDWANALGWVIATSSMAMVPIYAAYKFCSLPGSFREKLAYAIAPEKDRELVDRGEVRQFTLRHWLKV
RAM network inh: yeast RAM network inhibition | 190,000 tested, 1.8% active | S. cerevisiae dse1pr::URA3 reporter, 5-FOA growth OD615, 2 d; analog-sensitive cbk1-as2 kinase mutant strain | inhibition, % at 50 µM | AID 868;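 active = inhibition above a set limit, 3 SD over mean compound inhibition, cut at about 8.4% in these data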;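 also: 0% = DMSO-only wells with no growth and 100% = 10 µM 1-NA-PP1 full growth; inhibition rescues growth on 5-FOA so higher OD means more RAM inhibition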
Starred values were filed as active, the others as inactive; nt = no result shown.

SMILES	Measles CPE	Yeast life ext	Yeast growth inh	WT yeast gro inh	hDAT+cocaine	RAM network inh
O=C(Nc1ccccc1F)Nc1ccc([N+](=O)[O-])cc1Cl	nt	nt	nt	16.1	nt	1.8
Cc1nc(N)sc1C(=O)OCC(C)C	nt	nt	nt	19.0	nt	0.4
O=c1[nH]c2ccccc2n2cnnc12	nt	nt	nt	-11.4	nt	1.1
Cc1cc(C)cc(C(=O)N2CC(=O)Nc3ccccc32)c1	3.0	-7.6	-12.8	18.4	-3.29*	2.1
C[C@@H]1CCC[C@@]2(O[C@@H](CCO)C[C@H](O)[C@H]2O)O1	nt	nt	nt	nt	-0.359	nt
Cc1ccccc1OCc1n[nH]c(=S)n1Cc1ccccc1	4.7	7.6	-27.6	73.0*	nt	0.2
C=CCNc1oc(Cc2cccc3ccccc23)nc1C#N	18.9	-6.1	-5.1	3.7	0.824	5.6
CCOC(=O)c1nnc(-c2ccc(C)cc2)nc1Oc1ccc(Cl)cc1Cl	4.2	26.3	-59.4	39.5	-2.69*	1.9
Cc1cccc(-n2ncc3c(NCCc4ccc(S(N)(=O)=O)cc4)ncnc32)c1	15.3	-5.8	-39.5	-2.1	0.646	1.9
COc1cccc(C=Nc2cccnc2)c1O	6.6	-6.3	-16.1	11.1	-6.95*	2.4
COc1ccc2cc3[n+](cc2c1OC)CCc1cc2c(cc1-3)OCO2	1.5	2.7	-15.7	10.4	-1.65	0.7
O=C(CN(C(=O)CCC(=O)Nc1nccs1)c1ccc(F)cc1)NCc1ccco1	13.1	-12.1	-27.5	-8.3	-2.78*	2.7
CC(C1CC1)N(Cc1ccccc1)C(=S)Nc1ccccc1 (stereo unspecified)	nt	nt	nt	20.6	nt	-1.3
COc1ccccc1CNC(=O)c1c(N)n(CCCN2CCOCC2)c2nc3ccccc3nc12	3.1	-16.7	19.8	37.0	nt	-0.7
Nc1nc(N2CCN(c3ccc(Cl)cc3)CC2)n[nH]1	nt	nt	nt	3.1	nt	1.0
Cc1cccc(Nc2nnc(SCC(=O)NCc3cccs3)s2)c1	nt	nt	nt	12.2	nt	8.5*
COc1ccc(-c2nnc3ccc(SCC(=O)Nc4nc5ccc(C)cc5s4)nn23)cc1OC	28.4*	7.4	-1.0	7.0	nt	6.9
CC(O)[C@H]1CNC(=O)C(=O)N1CC1(c2ccccc2)CC1 (stereo partly specified)	nt	nt	nt	nt	1.19	nt
CC(C)COC(=O)Cn1cnc2ccc(Br)cc2c1=O	15.3	27.2*	-14.5	-2.1	0.0107	-0.8
COc1ccccc1NC(=O)Nc1ccc(Cl)c(S(=O)(=O)Nc2ccccc2OC)c1	12.0	2.4	-24.5	-0.9	nt	8.4*
N#CCC(CNc1ncc(C(F)(F)F)cc1Cl)OC(=O)c1ccc(Cl)cc1Cl (stereo unspecified)	4.3	-22.1	-40.7	0.8	-0.105	9.6*
C#CCOC(=O)CCCC(=O)NCCCCCCCC	nt	nt	nt	7.6	nt	-0.1
COc1ccc(-n2nnnc2SCC(=O)c2cc3ccccc3o2)cc1	2.7	-16.5	-42.3	-28.8	0.129	8.5*
CCOCCCn1cnc2c(c1=O)c1nc3ccccc3nc1n2-c1ccc(C)cc1	1.0	-2.0	-27.6	-0.4	1.7	4.0
CCC(NC(=O)NCc1ccc2c(c1)OCO2)(C(F)(F)F)C(F)(F)F	15.0	-0.7	-44.4	-13.8	-3.4*	1.5
SMILES	Measles CPE	Yeast life ext	Yeast growth inh	WT yeast gro inh	hDAT+cocaine	RAM network inh
COc1cc2[nH]c3c(=O)n4c(nc3c2cc1OC)SCCC4	nt	nt	nt	-12.9	nt	1.6
CCOC(=O)c1cc(-c2ccccc2)sc1NC(=O)CC(C)C	6.6	-25.9	-22.5	7.1	-0.719	0.1
COc1ccc(CN(C)C(=O)COC(=O)c2c(-c3ccccc3Cl)noc2C)cc1	nt	nt	nt	13.1	nt	7.2
CCOC(=O)c1sc(-c2ccccc2)cc1NC(=O)CSc1nnnn1C	31.9	-7.0	-6.8	nt	0.523	8.4*
CC(C)(C)NC(=O)CSc1nncn1NCc1ccccc1	5.5	-7.1	-19.3	52.5	0.147	2.1
CCOc1ccc(-c2cn3ccccc3n2)cc1	nt	nt	nt	40.6	nt	-0.4
CC(C)C(=O)N1CCC(CN=Cc2c(O)n(C3CCCCC3)c(=O)n(C3CCCCC3)c2=O)CC1	19.4	-7.9	-61.6	77.5*	3.19*	0.7
Cc1ccc(-c2nnc(-c3ccccc3)c(-c3ccccc3)n2)cc1	5.4	-8.0	-25.3	76.3*	nt	4.3
O=[N+]([O-])c1ccc(N=NN(CCO)CCO)cc1	11.1	6.3	-15.0	0.9	nt	1.7
Cc1ccc(C(=O)N2CCN(c3ncccn3)CC2)cc1S(=O)(=O)N1CCCCC1	16.2	1.1	-10.9	-4.1	nt	-0.5
Cc1cc(C)c2c(c1)-c1c(ssc1=S)C(C)(C)N2C(=O)CN1C(=O)c2ccccc2C1=O	10.3	-1.2	-33.4	17.6	nt	11.2*
O=C(NCCN1CCOCC1)Nc1ccccc1	12.5	-5.3	-18.1	-5.6	nt	1.6
CCOC(=S)SCC(=O)N1CCc2ccccc2C1C1C(=O)CC(C)(C)CC1=O (stereo unspecified)	5.7	36.7*	-27.7	-4.4	nt	1.9
Cc1cc(C)c(N=C2CCCN2Cc2ccccc2)c(C#N)c1	16.7	nt	-13.4	7.0	3*	2.8
Cc1c(Cl)cccc1NC(=S)NCCC(C)C	10.3	-4.4	-39.2	47.6	-0.231	0.6
Cc1oc(-c2cccc3ccccc23)nc1CN1CCN(c2ncnc3ccccc23)CC1	nt	nt	nt	62.7*	nt	0.7
COc1ccccc1CN1C[C@@H]2C[C@@H](c3cccc(C)c3)N3CCC[C@@]23C1=O	nt	nt	nt	7.6	nt	0.4
O=C(Oc1ccc(-c2nnco2)cc1)N1CCCCC1	6.0	-27.3	-14.1	1.8	0.0686	1.4
CCOC(=O)C1=C(Cn2cnc3ccccc32)NC(=O)NC1c1ccc(OC)cc1 (stereo unspecified)	18.6	-7.5	-37.2	-15.2	1.8	-1.0
N#Cc1sc2nc(C3CC3)cc(-c3ccc(Cl)cc3)c2c1N	9.3	-1.0	-35.2	72.0*	nt	0.9
COc1ccccc1NC(=O)CN1CCN(CC(=O)Nc2ccc3c(c2)OCO3)CC1	24.8	-6.4	-14.2	-6.0	-4.29*	1.0
Oc1ccc(Cl)cc1-c1cc(-c2ccccc2Cl)[nH]n1	9.6	nt	-74.1	36.5	-0.198	6.0
COc1ccc2c(c1)nc(SCC(O)c1ccccc1)n2C (stereo unspecified)	nt	nt	nt	-1.8	nt	0.2
Cc1ccc(CNn2cnnc2SCC(=O)NC(C)(C)C)cc1	27.9	-13.1	-1.2	-8.2	2.16*	-1.8
COc1ccc(NC(=O)Cn2nnc(-c3ccccc3NS(=O)(=O)c3ccc(OC)cc3)n2)cc1	1.9	11.2	-56.7	-10.3	nt	9.5*
CSc1nccc(-c2cc(Cl)sc2Cl)n1	19.5*	-22.2	-39.8	-20.7	-0.00176	3.6

Source: PubChem (several laboratories)
